Assay results: ChEMBL document CHEMBL2163205 (J Med Chem, 2012)
Calls of active or inactive are those of the source. No cut-off for these calls is given here.

Legend:
[1] = Lipophilicity, log D of the compound at pH 7.4; details: buffer
in vivo [2] = details: Beagle, dog, plasma, iv, 1 mg/kg
Canis familiaris = test: In-vivo inhibition of CatK in orally dosed Alderley Park Beagle dog assessed as reduction in CTX-1 level at 0.1 to 2 mg/kg, po qd by ELISA; assay type: functional, organism-based; details: Canis lupus familiaris
Summary of the method: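 Male Alderley Park Beagles (12−14 months, 14−17 kg) gavaged at 0.1, 0.3 or 2.0 mg/kg in 5% DMSO + 95% HPMC/Tween, 5 mL/kg, with dosing started at the same time of day. Jugular blood was clotted ≥1 h at room temperature and serum spun down. Serum CTX-1 was measured by CrossLaps ELISA; points are mean n = 2.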

[3] = Fraction unbound in human serum; assay type: ADME, cell-free
Summary of the method: (§1)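 Serum or plasma protein binding reported as percentage free. Each value is the mean of at least n = 2 experiments.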

Procathepsin L = Procathepsin L (Homo sapiens, UniProt P07711); test: Inhibition of human recombinant CatL assessed as suppression of enzyme-mediated Z-Phe-Arg-AMC cleavage by QFRET assay
Summary of the method: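 Recombinant human Cat L at 0.1 nM final was preincubated with compound for 30 min, then Z-Phe-Arg-AMC (10 μM final) was added. QFRET cleavage was run 1 h at room temperature and stopped with acetic acid. Fluorescence read at ex 360/em 425 nm; IC50 by variable-slope nonlinear regression.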

[4] = Volume of distribution at steady state in Alderley Park Han Wistar rat at 2.0 mg/kg, po and 2.0 mg/kg, iv administered as single dose; assay type: ADME, organism-based; details: in vivo, read-out: Vdss
Summary of the method: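 Male Alderley Park Han Wistar rats, fed. Given single iv dose of 2.0 mg/kg as a solution in 40% DMA/water and single po dose of 2.0 mg/kg as a suspension in 5% DMSO/95% HPMC/TWEEN. At least two experiments, each with two animals.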

[5] = Intrinsic clearance in dog hepatocytes assessed as metabolic turnover measured per 10^6 cells
[6] = Fraction unbound in rat serum; assay type: ADME, cell-free; summary of the method: as §1
[7] = Half life in Beagle dog at 1.0 mg/kg, iv administered as single dose; details: in vivo
[8] = Volume of distribution at steady state in Beagle dog at 1.0 mg/kg, po and 1.0 mg/kg, iv administered as single dose; assay type: ADME, organism-based, Canis lupus familiaris; details: in vivo, read-out: Vdss
Summary of the method: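 Beagle dogs, fasted. Given single iv dose of 1.0 mg/kg as a solution in 10% DMSO/90% Sorensons and single po dose of 1.0 mg/kg as a suspension in 5% DMSO/95% HPMC/TWEEN. At least two experiments, each with two animals.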

Cathepsin B = Cathepsin B (Homo sapiens, UniProt P07858); test: Inhibition of human recombinant CatB assessed as suppression of enzyme-mediated Z-Arg-Arg-AMC cleavage by QFRET assay
Summary of the method: (§2)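 Recombinant human Cat B at 0.5 nM final was preincubated with compound for 30 min at room temperature. Z-Arg-Arg-AMC (100 μM final) was added in potassium phosphate buffer, pH 6.4, incubated 1 h, then stopped with acetic acid. Fluorescence read at ex 360/em 425 nm with background correction; IC50 by nonlinear regression.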

in vivo [9] = details: Alderley Park Han Wistar, rat, plasma, iv, 2 mg/kg
[10] = Intrinsic clearance in human liver microsomes assessed as metabolic turnover
[11] = Intrinsic clearance in rat liver microsomes assessed as metabolic turnover
[12] = Oral bioavailability in Beagle dog at 1.0 mg/kg administered as single dose; details: in vivo
[13] = Half life in Alderley Park Han Wistar rat at 2.0 mg/kg, iv administered as single dose; details: in vivo
[14] = Fraction unbound in dog serum; assay type: ADME, cell-free, Canis lupus familiaris; summary of the method: as §1
[15] = Intrinsic clearance in human hepatocytes assessed as metabolic turnover measured per 10^6 cells
Cathepsin K [16] = target: T1, Cathepsin K (Homo sapiens, UniProt P43235); test: Inhibition of human recombinant CatK assessed as suppression of enzyme-mediated Z-Phe-Arg-AMC cleavage incubated for 1 hrs by QFRET assay
T1 sequence (P43235 whole entry): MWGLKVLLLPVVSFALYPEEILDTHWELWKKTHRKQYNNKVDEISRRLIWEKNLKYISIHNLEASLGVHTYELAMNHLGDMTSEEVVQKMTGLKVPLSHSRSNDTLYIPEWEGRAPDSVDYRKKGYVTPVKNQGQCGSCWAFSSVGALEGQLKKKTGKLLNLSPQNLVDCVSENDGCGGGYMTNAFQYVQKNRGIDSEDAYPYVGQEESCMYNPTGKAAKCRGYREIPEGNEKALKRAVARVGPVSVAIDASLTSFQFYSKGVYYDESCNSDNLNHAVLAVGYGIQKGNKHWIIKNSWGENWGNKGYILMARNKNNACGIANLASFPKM

Cathepsin K [17] = target: T2, Cathepsin K (Canis lupus familiaris, UniProt Q3ZKN1); test: Inhibition of dog recombinant CatK assessed as suppression of enzyme-mediated Z-Phe-Arg-AMC cleavage by QFRET assay
T2 sequence (Q3ZKN1 whole entry): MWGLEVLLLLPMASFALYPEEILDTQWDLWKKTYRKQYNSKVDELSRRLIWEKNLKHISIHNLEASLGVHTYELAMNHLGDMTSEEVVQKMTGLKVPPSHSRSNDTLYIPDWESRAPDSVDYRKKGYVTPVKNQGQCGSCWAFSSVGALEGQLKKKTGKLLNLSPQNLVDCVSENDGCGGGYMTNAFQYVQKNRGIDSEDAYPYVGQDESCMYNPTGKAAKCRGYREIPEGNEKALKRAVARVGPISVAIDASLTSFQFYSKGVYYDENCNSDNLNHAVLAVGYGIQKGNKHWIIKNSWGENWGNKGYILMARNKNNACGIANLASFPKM
Summary of the method: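 Recombinant dog Cat K at 0.5 nM final was preincubated with compound for 30 min at room temperature. Z-Phe-Arg-AMC (15 μM final) was added in sodium acetate buffer, pH 5.5, and incubated 1 h at room temperature in the dark, then stopped with 7.5% acetic acid. Fluorescence read at ex 360/em 425 nm; IC50 by nonlinear regression.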

[18] = Oral bioavailability in Alderley Park Han Wistar rat at 2.0 mg/kg administered as single dose; assay type: ADME, organism-based; details: in vivo
Summary of the method: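 Fed male Alderley Park Han Wistar rats dosed po at 2.0 mg/kg as a suspension in 5% DMSO/95% HPMC/TWEEN; iv reference dose 2.0 mg/kg in 40% DMA/water. Single doses, at least two experiments of two animals each.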

Cathepsin S = Cathepsin S (Homo sapiens, UniProt P25774); test: Inhibition of human recombinant CatS assessed as suppression of enzyme-mediated Z-Val-Val-Arg-AMC cleavage by QFRET assay
Summary of the method: as §2, with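 “S” for “B”, “Z-Val-Val-Arg-AMC” for “Z-Arg-Arg-AMC”, “AMC fluorescence” for “Fluorescence”, “nm;” for “nm with background correction;”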

Procathepsin L, sequence (P07711 whole entry): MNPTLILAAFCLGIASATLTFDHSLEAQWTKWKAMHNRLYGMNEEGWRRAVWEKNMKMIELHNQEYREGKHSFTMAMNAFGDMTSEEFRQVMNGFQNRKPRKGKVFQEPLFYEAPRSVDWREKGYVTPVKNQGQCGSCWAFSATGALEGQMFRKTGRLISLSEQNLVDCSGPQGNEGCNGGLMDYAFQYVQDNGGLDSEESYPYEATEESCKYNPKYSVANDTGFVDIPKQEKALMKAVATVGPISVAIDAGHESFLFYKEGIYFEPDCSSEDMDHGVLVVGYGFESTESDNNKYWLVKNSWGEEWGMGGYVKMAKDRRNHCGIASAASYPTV
Cathepsin S, sequence (P25774 whole entry): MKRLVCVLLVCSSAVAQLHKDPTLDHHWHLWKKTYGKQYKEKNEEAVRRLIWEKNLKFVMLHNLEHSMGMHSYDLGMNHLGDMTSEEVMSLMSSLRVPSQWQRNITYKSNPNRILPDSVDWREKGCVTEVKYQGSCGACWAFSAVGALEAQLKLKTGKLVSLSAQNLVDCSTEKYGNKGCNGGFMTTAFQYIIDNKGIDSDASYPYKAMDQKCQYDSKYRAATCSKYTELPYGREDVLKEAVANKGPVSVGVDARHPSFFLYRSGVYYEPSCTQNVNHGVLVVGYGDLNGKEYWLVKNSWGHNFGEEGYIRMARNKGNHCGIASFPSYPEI

- logD [1]: 2.7
- clearance (in vivo [2]): 10 mL/min/kg
- fraction unbound [3]: 0.17
- IC50 (Procathepsin L): Not Active
- Vd [4]: 2.3 L/kg
- hepatocyte CLint [5]: 2.5 µL/min/1e6 cells
- fraction unbound [6]: 0.17
- half-life [7]: 1.5 h
- Vd [8]: 1.7 L/kg
- IC50 (Cathepsin B): > 2900 nM
- clearance (in vivo [9]): 53 mL/min/kg
- microsomal CLint [10]: 16 µL/min/mg
- microsomal CLint [11]: 67 µL/min/mg
- bioavailability [12]: 65%
- half-life [13]: 1 h
- fraction unbound [14]: 0.22
- hepatocyte CLint [15]: 5.3 µL/min/1e6 cells
- IC50 (Cathepsin K [16]): < 1 nM
- IC50 (Cathepsin K [17]): 0.8 nM
- bioavailability [18]: 28%
- IC50 (Cathepsin S): > 4000 nM
SMILES: COc1cccc2c3c([nH]c12)CCN(C(=O)[C@@H]1CCCC[C@H]1C(=O)NC1(C#N)CC1)C3
- inhibition (Canis familiaris): Active
